Data on 16 compounds can be found in PubChem BioAssay.

Activity calls are given as the source filed them.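 The calls were made as follows, unless noted: active = viability at or under a set limit in both replicates, limit being median viability minus 3 SD (cut at about 48% in these data, passing the limit was not always enough); inconclusive = at or under the limit in just one replicate; inactive = at or above the limit in both replicates.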

The nature of assay [1]: reducers of endogenous Her2 protein level, primary screen, SKBR3 breast tumor cells, AlphaScreen, ATP viability (AID 461;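 active = Her2 level under about 52% in both replicate screens, with viability over 70% of control, limit read from the data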;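 as to Her2 level: lower value means less Her2 protein in the cells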;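 as to viability: percent of carrier control wells set as 100% viability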). Conditions: 18-24 h, measured here: SKBR3 viability, ATP luminescence, at 10 µM.
In assay [2] the target is Receptor tyrosine-protein kinase erbB-2 (Homo sapiens) (UniProt P04626). The assay is described as above. Conditions: 18-24 h, at 10 µM, stronger effect = lower value.
Sequence of Receptor tyrosine-protein kinase erbB-2 (Homo sapiens) (P04626 whole entry, looked up): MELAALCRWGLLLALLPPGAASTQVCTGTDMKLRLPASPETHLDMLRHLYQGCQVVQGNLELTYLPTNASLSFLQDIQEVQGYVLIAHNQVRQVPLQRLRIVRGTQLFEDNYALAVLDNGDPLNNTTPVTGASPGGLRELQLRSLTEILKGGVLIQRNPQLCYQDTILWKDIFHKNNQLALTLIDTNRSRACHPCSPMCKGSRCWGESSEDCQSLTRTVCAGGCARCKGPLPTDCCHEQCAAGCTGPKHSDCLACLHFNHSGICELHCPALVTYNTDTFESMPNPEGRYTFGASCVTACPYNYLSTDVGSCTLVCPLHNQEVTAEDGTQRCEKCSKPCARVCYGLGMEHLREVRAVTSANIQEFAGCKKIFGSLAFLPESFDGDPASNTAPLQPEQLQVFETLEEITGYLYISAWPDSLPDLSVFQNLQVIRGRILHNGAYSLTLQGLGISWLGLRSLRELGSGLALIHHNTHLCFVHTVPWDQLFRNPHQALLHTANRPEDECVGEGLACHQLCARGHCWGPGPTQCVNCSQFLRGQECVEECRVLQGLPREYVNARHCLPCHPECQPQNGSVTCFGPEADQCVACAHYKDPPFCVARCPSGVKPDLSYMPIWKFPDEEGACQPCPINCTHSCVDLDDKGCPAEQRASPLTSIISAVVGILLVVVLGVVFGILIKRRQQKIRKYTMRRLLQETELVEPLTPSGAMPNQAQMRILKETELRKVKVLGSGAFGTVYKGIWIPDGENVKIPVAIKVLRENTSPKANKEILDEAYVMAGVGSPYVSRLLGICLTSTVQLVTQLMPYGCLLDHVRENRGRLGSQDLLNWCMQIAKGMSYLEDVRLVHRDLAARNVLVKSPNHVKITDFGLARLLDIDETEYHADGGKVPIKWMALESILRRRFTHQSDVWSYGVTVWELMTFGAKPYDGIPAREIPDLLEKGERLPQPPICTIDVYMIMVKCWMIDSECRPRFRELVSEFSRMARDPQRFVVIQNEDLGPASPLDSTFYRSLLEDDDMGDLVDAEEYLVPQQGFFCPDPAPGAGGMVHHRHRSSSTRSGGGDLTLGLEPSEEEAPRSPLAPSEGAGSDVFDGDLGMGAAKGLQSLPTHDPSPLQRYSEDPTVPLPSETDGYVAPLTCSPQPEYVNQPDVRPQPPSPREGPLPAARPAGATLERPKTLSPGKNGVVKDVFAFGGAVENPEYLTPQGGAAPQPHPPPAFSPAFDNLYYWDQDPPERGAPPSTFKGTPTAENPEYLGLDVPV
Assay [3] in a line: SK-BR-3 cell growth inhibitors, pilot screen, 24 h, human (AID 572;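 active = viability at or below 10% of carrier control in both of two separate runs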;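 also: compound exposure lasted between 18 and 24 h rather than exactly 24 h; 100% = carrier-treated control wells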). The following applies: SK-BR-3 viability, CellTiter-Glo luminescence, at 10 µM, stronger effect = lower value.
Assay [4] is described as follows: HUVEC growth inhibition – cell-based, human, primary screen (AID 575;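 active = viability at or below 30% in both replicate assays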;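 also: 100% = median of untreated cell wells with 0.1% DMSO on each plate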). Conditions: HUVEC proliferation, CellTiter-Glo luminescence, 72 h; at 10 µM; stronger effect = lower value. Summed up: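 Test system: HUVEC primary cells. Quantity: 1250 endothelial cells in each well. Dosing: single-point 10 µM, DMSO 0.1% final. Incubation: 72 h treatment at 37 °C. Measured by: CTG luminescence. Control set: DMSO cell controls and MePR drug controls. Plate: collagen-coated 384-well format.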

Assay [5] in a line: growth inhibitors of H69AR lung tumor, primary screen, human, duplicate replicates (AID 580).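 Also: 100% = mean luminescence of untreated wells and 0% = no signal.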 Conditions: H69AR lung tumor cells viability, ATP luminescence, 72 h; at 10 µM; stronger effect = lower value.
Assay [6] can be described thus: reversal of MRP1-mediated doxorubicin resistance, pilot screen, H69AR cells, doxorubicin co-treatment (AID 601;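 active = viability loss from added drug above about 55%, and viability with drug at most 40%, in both replicates, limit read from the data, passing the limit was not always enough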). The following applies: CellTiter-Glo, 72 h, at 10 µM; for differential viability (reversal): stronger effect = higher value.
A short description of assay [7]: 384-well plate pilot, post-Golgi transport modulator project, inhibition of yeast transport mutant growth (AID 636; in the data active = inhibition above about 31%). Conditions: absorbance 615 nm, about 18 h, stronger effect = higher value.
Assay [8] in a line: growth suppression of yeast trafficking mutant, preliminary HTS, modulators of trafficking downstream of Golgi apparatus project, 1536-format plate, OD 615 nm (AID 637; in the data active = inhibition above about 30%). The following applies: yeast transport mutant growth, absorbance 615 nm, 18 h; stronger effect = higher value.
The mark [9] stands for this setting: H69AR cells + 2 uM doxorubicin, measured here: viability with 2 uM doxorubicin, stronger effect = lower value.
Where [10] appears, read: H69AR cells, compound alone cytotoxicity.

Turning to `CCNc1nc(OC)nc(Oc2ccc(=O)n(-c3ccccc3)n2)n1`, the viability in assay [1] was 96%; in assay [3], 96% (inactive); in assay [4], 106% (inactive); in assay [5], 96.4% (inactive); in assay [6] (setting [9]), 85.8%; in assay [6] (setting [10]), 96.4%. In assay [2], the Her2 level was 86.5% (inactive). For the same compound, the differential viability (reversal) in assay [6] (H69AR cells + 2 uM doxorubicin) was 10.6% (inactive). Moreover, the inhibition in assay [7] is -8.51% (inactive); in assay [8], 2% (inactive).

Consider `Cn1c(SCC(N)=O)nnc1C1CCN(C(=O)NCc2ccccc2)CC1`, for which the viability in assay [1] was 88%; in assay [3] it was 88% (inactive); in assay [4] it was 93.6% (inactive); in assay [5], 88.3% (inactive); in assay [6] (setting [9]), 87.8%; in assay [6] (setting [10]), 88.3%. Also, the Her2 level in assay [2] is 103% (inactive). The differential viability (reversal) in assay [6] (H69AR cells + 2 uM doxorubicin) is 0.425% (inactive). Further, the inhibition in assay [7] was -3.55% (inactive); in assay [8], -9.5% (inactive).

Turning to `Cc1c(C2Nc3ccccc3NC3=C2C(=O)CC(C)(C)C3)cnn1C` (stereo not given), the viability is 112% in assay [1]; 112% (inactive) in assay [3]; 93% (inactive) in assay [4]; 89.2% (inactive) in assay [5]; 88.4% in assay [6] (setting [9]); 89.2% in assay [6] (setting [10]). Further, in assay [2], the Her2 level was 107% (inactive). The differential viability (reversal) in assay [6] (H69AR cells + 2 uM doxorubicin) was 0.765% (inactive). Further, the inhibition in assay [7] was -4.38% (inactive); in assay [8] it was -5.87% (inactive).

As to `COc1ccc(Cn2nnnc2C(c2ccccc2OC)N2CCC(C(N)=O)CC2)cc1` (stereo not given), the viability in assay [1] was 100%; in assay [3], 100% (inactive); in assay [4] it was 105% (inactive); in assay [5], 85.4% (inactive); in assay [6] (setting [9]), 84%; in assay [6] (setting [10]), 85.4%. In addition, in assay [2], the Her2 level is 91% (inactive). Also, the differential viability (reversal) in assay [6] (H69AR cells + 2 uM doxorubicin) is 1.34% (inactive). The inhibition in assay [7] was -5.73% (inactive); in assay [8] it was 8.52% (inactive).

Consider `Cc1ccc(C(c2nnnn2CCC(C)C)N2CCN(C)CC2)cc1` (stereo not given), for which the viability in assay [1] was 90.5%; in assay [3] it was 90.5% (inactive); in assay [4], 97.9% (inactive); in assay [5], 98.8% (inactive); in assay [6] (setting [9]), 93.2%; in assay [6] (setting [10]), 98.8%. Moreover, the Her2 level in assay [2] is 84% (inactive). Further, the differential viability (reversal) in assay [6] (H69AR cells + 2 uM doxorubicin) was 5.6% (inactive). Besides, the inhibition in assay [7] was -6.67% (inactive); in assay [8], 1.97% (inactive).

As to `Cc1ccc(S(=O)(=O)Nc2cc(C(=O)O)ccc2N2CCCCC2)cc1`, the viability is 112% in assay [1]; 112% (inactive) in assay [3]; 101% (inactive) in assay [4]; 85.6% (inactive) in assay [5]; 87.6% in assay [6] (setting [9]); 85.6% in assay [6] (setting [10]). Besides, the Her2 level in assay [2] is 112% (inactive). Besides, the differential viability (reversal) in assay [6] (H69AR cells + 2 uM doxorubicin) was -1.99% (inactive). The inhibition was -5.97% (inactive) in assay [7] and 6.07% (inactive) in assay [8].

Turning to `CN(Cc1ccccc1)Cc1c[nH]c2ccccc12`, the viability in assay [1] is 87%; in assay [3], 87% (inactive); in assay [4] it was 79.7% (inactive); in assay [5], 89.8% (inactive); in assay [6] (setting [9]) it was 96.3%; in assay [6] (setting [10]) it was 89.8%. For the same compound, in assay [2], the Her2 level was 96.5% (inactive). For the same compound, the differential viability (reversal) in assay [6] (H69AR cells + 2 uM doxorubicin) was -6.54% (inactive). Besides, the inhibition in assay [7] is -4.61% (inactive); in assay [8], -1.5% (inactive).

For the compound `O=C(O)C1C2CCC(O2)C1C(=O)NCCC1=CCCCC1` (stereo not given), the viability in assay [1] is 78.5%; in assay [3], 78.5% (inactive); in assay [4], 34.2% (inactive); in assay [5], 57.8% (inactive); in assay [6] (setting [9]), 66.8%; in assay [6] (setting [10]), 57.8%. The Her2 level in assay [2] is 118% (inactive). The differential viability (reversal) in assay [6] (H69AR cells + 2 uM doxorubicin) was -9.07% (inactive). In addition, the values for the inhibition in assay [7] and in assay [8] were 0% (inactive) and 0.5% (inactive), respectively.

Regarding `COc1ccc(C2=NO[C@@H]3C(=O)N(c4ccc5c(c4)OCCO5)C(=O)[C@H]23)cc1OC`, the viability in assay [1] is 85%; in assay [3] it was 85% (inactive); in assay [4], 81.7% (inactive); in assay [5], 80.3% (inactive); in assay [6] (setting [9]), 87.1%; in assay [6] (setting [10]), 80.3%. The Her2 level in assay [2] was 112% (inactive). Besides, in assay [6] (H69AR cells + 2 uM doxorubicin), the differential viability (reversal) is -6.85% (inactive). Further, the inhibition in assay [7] is 2.34% (inactive); in assay [8], -5.08% (inactive).

For the compound `CC(C)Cn1c(N)c(C(=O)COC(=O)c2cc(-c3ccco3)nc3ccccc23)c(=O)n(C)c1=O`, the viability in assay [1] is 78.5%; in assay [3], 78.5% (inactive); in assay [4], 66.8% (inactive); in assay [5] it was 89.3% (inactive); in assay [6] (setting [9]), 91.1%; in assay [6] (setting [10]) it was 89.3%. Besides, the Her2 level in assay [2] was 80% (inactive). Moreover, in assay [6] (H69AR cells + 2 uM doxorubicin), the differential viability (reversal) was -1.72% (inactive). The inhibition in assay [7] was -4.32% (inactive); in assay [8] it was -6.67% (inactive).

Turning to `COc1ccc(-n2c(SCCC(=O)O)nnc2-c2ccncc2)cc1`, the viability is 96% in assay [1]; 96% (inactive) in assay [3]; 97% (inactive) in assay [4]; 96.7% (inactive) in assay [5]; 96.1% in assay [6] (setting [9]); 96.7% in assay [6] (setting [10]). Also, the Her2 level in assay [2] was 96% (inactive). For the same compound, the differential viability (reversal) in assay [6] (H69AR cells + 2 uM doxorubicin) is 0.675% (inactive). Also, the inhibition in assay [7] was -3.42% (inactive); in assay [8], 0.32% (inactive).

As to `Cc1cc(C(=O)NCCN2CCCCC2C)n(-c2ccccc2)n1` (stereo not given), the viability is 87.5% in assay [1]; 87.5% (inactive) in assay [3]; 92.3% (inactive) in assay [4]; 92.6% (inactive) in assay [5]; 89.1% in assay [6] (setting [9]); 92.6% in assay [6] (setting [10]). Besides, in assay [2], the Her2 level was 116% (inactive). Besides, in assay [6] (H69AR cells + 2 uM doxorubicin), the differential viability (reversal) is 3.49% (inactive). Besides, the inhibition in assay [7] was -2.8% (inactive); in assay [8] it was -3.77% (inactive).

For `CC(C)(C)N(Cc1cc2ccccc2[nH]c1=O)C(=O)C1CCCCC1`, the viability in assay [1] was 104%; in assay [3], 104% (inactive); in assay [4], 69.4% (inactive); in assay [5], 86.1% (inactive); in assay [6] (setting [9]) it was 82.8%; in assay [6] (setting [10]), 86.1%. Besides, the Her2 level in assay [2] is 118% (inactive). In assay [6] (H69AR cells + 2 uM doxorubicin), the differential viability (reversal) was 3.29% (inactive). For the same compound, the inhibition is -3.2% (inactive) in assay [7] and -7.21% (inactive) in assay [8].

In the case of `CS(=O)(=O)c1ccc2nc(NC(=O)c3cccs3)sc2c1`, the viability in assay [1] was 99%; in assay [3], 99% (inactive); in assay [4] it was 64% (inactive); in assay [5] it was 45% (active); in assay [6] (setting [9]), 51.4%; in assay [6] (setting [10]), 45%. In assay [2], the Her2 level is 74.5% (inactive). Besides, in assay [6] (H69AR cells + 2 uM doxorubicin), the differential viability (reversal) was -6.37% (inactive). Besides, the inhibition in assay [7] is -6.76% (inactive); in assay [8], 2.95% (inactive).

For the compound `COc1ccc(Cc2nn3c(-c4cc(OC)c(OC)c(OC)c4)nnc3s2)cc1`, the viability in assay [1] is 95%; in assay [3] it was 95% (inactive); in assay [4], 102% (inactive); in assay [5], 81.6% (inactive); in assay [6] (setting [9]), 69.9%; in assay [6] (setting [10]) it was 81.6%. In assay [2], the Her2 level is 76.5% (inactive). In assay [6] (H69AR cells + 2 uM doxorubicin), the differential viability (reversal) is 11.7% (inactive). Further, the inhibition in assay [7] was -6.08% (inactive); in assay [8], 5.17% (inactive).

As to `Cc1cc(C(=O)NCCCN2CCN(C3CCCCC3)CC2)n(-c2ccccc2)n1`, the viability in assay [1] is 94%; in assay [3], 94% (inactive); in assay [4] it was 111% (inactive); in assay [5], 103% (inactive); in assay [6] (setting [9]) it was 90.8%; in assay [6] (setting [10]), 103%. In addition, the Her2 level in assay [2] was 111% (inactive). For the same compound, the differential viability (reversal) in assay [6] (H69AR cells + 2 uM doxorubicin) was 11.8% (inactive). Further, the inhibition in assay [7] was 1.73% (inactive); in assay [8], -8.33% (inactive).
